Laboratory results taken from PubChem BioAssay AID624097 (The Scripps Research Institute Molecular Screening Center, 2012).
Several values for one entry are separate records, joined by “and”; a condition that tells them apart may be missing. Equal values may be shown once. Activity calls are given as the source filed them.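 The calls were made as follows: active = lowest compound dose that cuts the imipenem minimum inhibitory concentration fourfold is 10 µM or below; inactive = that dose above 10 µM or never reached.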

System: E. coli BL21 IMP-1, imipenem synergy, OD590, 18 h
Assay: growth inhibition synergy, IMP-1 E. coli with imipenem – E. coli BL21, powder samples, VIM-2 MBL inhibitor project, late-stage follow-up (AID 624097)
Settings: not given
In short: (§1)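 Material: E. coli BL21 carrying IMP-1; dosing: two-fold compound × imipenem checkerboard; timing: bacterial growth at least 18 h, 37 °C, aerobic; measured by: turbidity by absorbance at 590 nm, MIC per CLSI; also added: imipenem in two-fold dilution series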

| MIC | SMILES |
| --- | --- |
| 0.781 µM | CN1CCN(C(=O)CN2C(=O)/C(=C/c3c(Cl)ccc(Cl)c3Cl)SC2=S)CC1 |
| 0.781 µM | O=C(CN1C(=O)/C(=C/c2c(Cl)ccc(Cl)c2Cl)SC1=S)NCc1ccccn1 |
| 25 µM (inactive) | O=C(CN1C(=O)/C(=C/c2c(Cl)ccc(Cl)c2Cl)SC1=S)NN1CCNCC1 |

The remaining lines, values behind:

| SMILES | MIC |
| --- | --- |
| CN1CCN(NC(=O)CN2C(=O)/C(=C/c3c(Cl)cccc3Cl)SC2=S)CC1 | 25 µM (inactive) and 3.12 µM |
| CN1CCN(NC(=O)CN2C(=O)/C(=C/c3c(Cl)ccc(Cl)c3Cl)SC2=S)CC1 | 0.781 µM and 1.56 µM |
| CC(C)(C)OC(=O)N1CCN(NC(=O)CN2C(=O)/C(=C/c3c(Cl)ccc(Cl)c3Cl)SC2=S)CC1 | 3.12 µM |

System: not listed separately
Assay: as above
Settings: E. coli BL21 IMP-1, imipenem synergy, OD590, 18 h; measured here: max imipenem fold potentiation; stronger effect = higher value
In short: as §1

| SMILES | fold potentiation |
| --- | --- |
| CN1CCN(C(=O)CN2C(=O)/C(=C/c3c(Cl)ccc(Cl)c3Cl)SC2=S)CC1 | 8 |
